In the library only some 2.3% were active in any assay of this set; here they are far more common.
PLC-beta3 inh – inhibitors of human phospholipase C beta3 | Q01970 | Purified PLC-beta3, fluorogenic substrate, fluorescence | inhibition, % at 12.2 µM | hit rate 0.18% among 370,000 | AID 720704
DDE Tn7 FP inh – disrupts Tn7 cyclic peptide binding to fibrin D-Dimer-E complex | P02675 | FP displacement of FITC-Tn7 peptide from fibrin DD(E); 0% = median of compound wells per plate | inhibition, % at 8.3 µM | hit rate 0.13% among 370,000 | AID 720508;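 active means inhibition above the mean of compounds falling within the control limits plus 3 SD of them, cut at about 14% in these data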
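Also added: labelled Tn7 tracer, 0.1 µM; Assay system: human fibrin DD(E) protein; Amount: 2 µM fibrin DD(E); Schedule: 10 min compound pre-incubation, 3 h probe incubation at room temperature; Repeats: one replicate per compound; Read-out basis: percent inhibition; Measured by: fluorescence polarization of the labelled Tn7 tracer.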
PLCg1 inh – inhibitors of human phospholipase C gamma1. P19174. purified PLC-gamma1, fluorogenic substrate, fluorescence. hit rate 0.84% among 370,000. inhibition, % at 12.2 µM; in the data active means inhibition above about 9.5%
DDE Tn6 FP inh – disrupts Tn6 cyclic peptide binding to fibrin D-Dimer-E complex; P02675; Fibrin DD(E) TRITC-Tn6 fluorescence polarization displacement; inhibition, % at 8.3 µM; hit rate 0.21% among 370,000; AID 720509;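 active means inhibition above a per-campaign cutoff: mean of compounds within control limits plus 3 SD, cut at about 15% in these data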
ADAM17 inh – inhibitors of human ADAM17 | recombinant ADAM17, EDANS/DABCYL FRET peptide cleavage | inhibition, % at 6.95 µM | hit rate 0.83% among 370,000;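 active means inhibition above the mean of compounds lying between control limits plus 3 SD, set per campaign, cut at about 8.5% in these data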
ADAM10 inh – inhibitors of human ADAM10; hit rate 0.62% among 370,000; recombinant ADAM10, EDANS/DABCYL FRET peptide cleavage, 3 h; inhibition, % at 7 µM;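 active means inhibition above a per-campaign cutoff equal to the mean of compounds falling between control-based bounds plus 3 SD, cut at about 20% in these data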
PLCgamma1 ctr – PLC-gamma1 inhibition, counter-screen for PLC-beta3 hits | inhibition, % at 12.3 µM | hit rate 3.1% among 3,300 | purified PLC-gamma1, fluorogenic substrate, fluorescence | AID 743258 | shares compounds with PLCg1 inh; in the data active means inhibition above about 9.5%
PLCbeta3 conf – confirmation of human PLC-beta3 inhibitors. inhibition, % at 12.3 µM. hit rate 1% among 3,300. AID 743261. purified PLC-beta3, fluorogenic substrate fluorescence. shares compounds with PLCg1 inh
Hits are given with their value; - = inactive; . = not tested or not shown. Unless noted, no stated cut-off is given here; in the data, active means inhibition above about 11%; inactive means the rest.

SMILES	PLC-beta3 inh	DDE Tn7 FP inh	PLCg1 inh	DDE Tn6 FP inh	ADAM17 inh	ADAM10 inh	PLCgamma1 ctr	PLCbeta3 conf
O=C(CN1C(=O)CCSc2ccccc21)Nc1ccc(Cl)c(Cl)c1	-	-	-	-	-	-	.	.
CN1CCN(C2CN(Cc3cn(Cc4ccc(C(F)(F)F)cc4)nn3)S(=O)(=O)C2)CC1 (centres undefined)	-	-	-	-	-	-	.	.
O=C(CCCl)NC1CCCCN(Cc2ccc(OC(F)(F)F)cc2)C1=O (centres undefined)	-	-	-	-	-	-	.	.
COc1ccc(NC(=O)C(CCCCNC(=O)OC(C)(C)C)NC2(C(=O)NCCc3c[nH]c4ccccc34)CCCCC2)cc1 (centres undefined)	-	-	-	-	-	-	.	.
CCCc1nc2sc3c(c2c(=O)n1N)CCC3	-	-	-	-	-	-	.	.
Cc1ccc(OCC(=O)OCc2c(C)noc2C)cc1C	-	-	15	-	-	-	-	-
Cc1[nH][nH]c(=O)c1C(c1ccc(-c2ccc(F)cc2)o1)c1c(C)[nH][nH]c1=O	-	-	11	-	-	-	-	-
N#CCNC(=O)C1c2ccccc2Oc2ccccc21	-	-	12.6	-	-	-	-	-
CCN(CC)C(=O)CC[C@H]1CC[C@]2(CCCN(Cc3ccccn3)C2)O1	-	-	-	-	-	-	.	.
Cc1ccccc1C(=O)Nc1ccccc1N1CCCCC1	-	-	-	-	-	-	.	.
Cc1ccc(-c2nnc(SCC(=O)NN=Cc3c[nH]c4ccccc34)n2-c2ccccc2)cc1	-	-	-	-	-	-	.	.
COC(=O)c1cccc(NC(=O)Nc2ccc(Cl)cc2Cl)c1	-	-	9.9	-	-	-	-	-
CCc1cccc(NS(=O)(=O)c2c(C)n[nH]c2C)c1	-	-	9.8	-	-	-	-	-
Cn1c(CC(=O)NCCO)c(Sc2ccccc2)c2ccccc21	-	-	-	-	-	-	.	.
Cc1ccc2c(c1)NC(=O)C(CC(=O)NCCCN1CCCCC1)O2 (centres undefined)	-	-	-	-	-	-	.	.
O=C(O)COc1ccc(/C=C2\SC(=Nc3ccccc3)N(c3ccccc3)C2=O)cc1	-	-	-	-	-	-	.	.
C[C@@H]1ON(C)[C@H]2C[C@H]3c4cc(-c5cc6ccccc6o5)ccc4CCN3C[C@@H]12	-	-	-	-	-	-	.	.
OC(COc1ccc(Cl)cc1)CN1CCCCC1 (centres undefined)	-	-	-	-	-	-	.	.
O=C1C(NS(=O)(=O)c2cccs2)=C(N2CCOCC2)C(=O)c2ccccc21	-	-	9.8	-	-	-	-	-
O=C(NC(=S)NC1CCSC1=O)c1ccccc1 (centres undefined)	-	-	-	-	-	-	.	.
COc1ccccc1CN1C[C@@H]2C[C@@H](c3ccc(C)cc3)N3CCC[C@@]23C1=O	-	-	-	-	-	-	.	.
Cc1cccc(Nc2nnc(SCC(=O)Nc3ccccc3[N+](=O)[O-])s2)c1	-	-	-	-	-	-	.	.
NC(=O)COC(=O)CCCc1nc2ccccc2s1	11.4	-	11.9	-	-	-	-	-
CCOC(=O)c1c(-c2ccccc2)csc1NC(=O)CSc1ccccc1	-	-	-	-	-	-	.	.
CC(C)(C)C(=O)N1CCN(c2ccc([N+](=O)[O-])c(NCc3cccnc3)c2)CC1	-	-	-	-	-	-	.	.
SMILES	PLC-beta3 inh	DDE Tn7 FP inh	PLCg1 inh	DDE Tn6 FP inh	ADAM17 inh	ADAM10 inh	PLCgamma1 ctr	PLCbeta3 conf
O=S(=O)(c1ccc(F)c(F)c1)N1CCN(Cc2ccc3c(c2)OCO3)CC1	-	-	11	-	-	-	-	-
COC(=O)[C@H](CC(C)C)NC(=O)Nc1ccc2c(c1)OCCO2	-	-	12	-	-	-	-	-
CN(C(=O)COC(=O)C1CCN(S(=O)(=O)c2ccc3c(c2)OCCO3)CC1)C1CCS(=O)(=O)C1 (centres undefined)	-	-	13.7	-	-	-	-	-
CCCCCC(=O)Nc1ccc(N2CCN(S(C)(=O)=O)CC2)cc1	-	-	9.7	-	-	-	-	-
C(=NOCCc1ccccc1)c1cccnc1	-	-	-	-	-	-	.	.
CNC[C@H]1OCc2cnnn2CCCC(=O)N([C@@H](C)CO)C[C@@H]1C	-	-	-	-	-	-	.	.
COc1cccc(OCC(O)CN2CCN(C(c3ccccc3)c3ccccc3)CC2)c1 (centres undefined)	-	-	-	-	-	-	.	.
Cn1nnnc1SCCNC/C=C/c1ccccc1	13.2	-	-	-	-	-	-	-
CCOC(=O)C1CCN(C(=O)c2ccc3c(c2)OCCO3)CC1	-	-	11.9	-	-	-	-	-
Cc1ccccc1OCCCc1c(C)n[nH]c1C	-	-	9.8	-	-	-	-	-
C=C1c2cccc(O)c2C(O)=C2C(=O)[C@]3(O)C(O)=C(C(N)=O)C(=O)[C@@H](N(C)C)[C@@H]3[C@@H](O)[C@H]12	-	-	15	-	-	-	-	-
Cc1cc(S(=O)(=O)NCc2ccccc2)ccc1OCC(=O)NCc1ccccn1	-	-	-	-	-	-	.	.
COc1cc(-c2noc(CCC(=O)Nc3cccnc3)n2)cc(OC)c1OC	12.7	-	-	-	-	-	-	-
Cc1cccc(-n2ncc3c(NC(C)C)ncnc32)c1	-	-	-	-	-	-	.	.
Cc1ccc(-c2nc3ccc(C)cn3c2Cc2ccccc2C(F)(F)F)cc1	-	-	-	-	-	-	.	.
COC(=O)[C@@H](NC(=O)Nc1ccc2c(c1)OCCO2)C(C)C	-	-	10	-	-	-	-	-
Cc1cccc(OCC(=O)N(C)CCc2ccccn2)c1	11	-	-	-	-	-	-	-
CC(C)Sc1cc(N2CCOCC2)nc(-c2ccc(Cl)cc2)n1	-	-	-	-	-	-	.	.
CCCC/C=C1/[C@@H](C(C)C)N(Cc2ccc3c(c2)OCO3)C2=N[C@H](c3ccccc3)CC(=O)N21	11.1	-	-	-	-	-	-	-
CCC1CCCCN1CCCNC(=O)c1cn(C)c2ccc(S(=O)(=O)N(C)C3CCCCC3)cc2c1=O (centres undefined)	-	-	12	-	-	-	-	-
